Laboratory results as given in ChEMBL document CHEMBL3352550, “Discovery and optimization of 4,5-diarylisoxazoles as potent dual inhibitors of pyruvate dehydrogenase kinase and heat shock protein 90” (J Med Chem, 2014).

Legend:
[1] = target: T1, [Pyruvate dehydrogenase (acetyl-transferring)] kinase isozyme 1, mitochondrial (Homo sapiens, UniProt Q15118); assay: Inhibition of recombinant PDHK1 (unknown origin) expressed in Escherichia coli at 10 uM incubated for 1 hr by ELISA
Procedure, shortened: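 Recombinant His6-SUMO-PDHK1 was expressed in E. coli and purified on nickel resin. It was used at 0.25 µg/well on immobilized PDHA1 substrate (0.5 µg/well) with 10 µM ATP in 50 mM HEPES, 10 mM MgCl2 and 1 mM EGTA. Compounds were screened at 10 µM and percent inhibition was recorded. Detection used anti-p-PDHA1(S293) for 1 h and HRP secondary antibody for 1 h, then o-phenylenediamine, read at OD490.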

[2] = target: T1, [Pyruvate dehydrogenase (acetyl-transferring)] kinase isozyme 1, mitochondrial; assay: Inhibition of recombinant PDHK1 (unknown origin) expressed in Escherichia coli incubated for 1 hr by ELISA
Heat shock protein HSP90 = Heat shock protein HSP90 (Homo sapiens, UniProt P07900+P08238); assay: Inhibition of geldanamycin-BODIPY binding to full-length HSP90 (unknown origin) by fluorescence polarization based competition assay; type: protein assay
Procedure, shortened: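 Fluorescence polarization competition using full-length HSP90 and geldanamycin-BODIPY as probe.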

T1 sequence (Q15118 whole entry): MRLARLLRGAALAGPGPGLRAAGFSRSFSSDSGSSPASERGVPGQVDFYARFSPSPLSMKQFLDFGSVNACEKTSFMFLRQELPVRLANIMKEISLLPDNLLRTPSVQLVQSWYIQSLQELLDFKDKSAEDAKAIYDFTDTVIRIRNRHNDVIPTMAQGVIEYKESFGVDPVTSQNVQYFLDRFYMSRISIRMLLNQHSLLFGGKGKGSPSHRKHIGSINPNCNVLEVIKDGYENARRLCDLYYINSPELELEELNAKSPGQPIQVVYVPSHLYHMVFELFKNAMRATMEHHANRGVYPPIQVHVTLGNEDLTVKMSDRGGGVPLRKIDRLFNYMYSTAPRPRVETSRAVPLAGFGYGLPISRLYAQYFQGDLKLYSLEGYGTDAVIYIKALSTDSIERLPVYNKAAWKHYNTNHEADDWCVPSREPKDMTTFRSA

inhibition [1] [%] | IC50 [2] [nM] | IC50 (Heat shock protein HSP90) [nM] | SMILES
> 50 | 521 | 338 | O=C(/C=C/c1noc(-c2cc(Cl)c(O)cc2O)c1-c1ccc(O)cc1)N1CCN(c2ncccn2)CC1
> 50 | 380 | 91 | COc1ccc(-c2c(C(=O)Nc3ccc(N(C)C)cc3)noc2-c2cc(Cl)c(O)cc2O)cc1
> 50 | 580 | 154 | COc1ccc(-c2c(C(=O)Nc3ccncc3)noc2-c2cc(Cl)c(O)cc2O)cc1
> 50 | 4310 | 4232 | COc1ccc(-c2c(/C=C/C(=O)N3CCN(c4ccc(Cl)c(Cl)c4)CC3)noc2-c2cc(Cl)c(O)cc2O)cc1
> 50 | 491 | 718 | COc1ccc(-c2c(/C=C/C(=O)N3CCN(c4cccc(OC)c4)CC3)noc2-c2cc(Cl)c(O)cc2O)cc1
> 50 | 878 | 357 | O=C(/C=C/c1noc(-c2cc(Cl)c(O)cc2O)c1-c1ccc(O)cc1)N1CCN(c2ccccn2)CC1
> 50 | 1420 | 3939 | O=C(/C=C/c1noc(-c2cc(Cl)c(O)cc2O)c1-c1ccc(O)cc1)N1CCN(c2ccc(Cl)c(Cl)c2)CC1
> 50 | 557 | 700 | COc1ccc(-c2c(/C=C/C(=O)N3CCN(c4ccc(OC)cc4)CC3)noc2-c2cc(Cl)c(O)cc2O)cc1
> 50 | 2370 | 2255 | COc1ccc(-c2c(/C=C/C(=O)N3CCN(c4cccc(C(F)(F)F)c4)CC3)noc2-c2cc(Cl)c(O)cc2O)cc1
> 50 | 1920 | 677 | COc1ccc(-c2c(/C=C/C(=O)N3CCN(c4ccccc4)CC3)noc2-c2cc(Cl)c(O)cc2O)cc1
> 50 | 160 | 127 | COc1ccc(-c2c(C(=O)NC3CCN(Cc4ccc(Cl)cc4Cl)CC3)noc2-c2cc(Cl)c(O)cc2O)cc1
> 50 | 68 | 23 | COc1ccc(-c2c(C(=O)NC3CCN(CC(C)C)CC3)noc2-c2cc(Cl)c(O)cc2O)cc1
> 50 | 150 | 20 | CCNC(=O)N1CCC(NC(=O)c2noc(-c3cc(Cl)c(O)cc3O)c2-c2ccc(OC)cc2)CC1
> 50 | 952 | 576 | COc1ccc(N2CCN(C(=O)/C=C/c3noc(-c4cc(Cl)c(O)cc4O)c3-c3ccc(O)cc3)CC2)cc1
> 50 | 59 | 15 | COc1ccc(-c2c(C(=O)NC3CCN(Cc4ccncc4)CC3)noc2-c2cc(Cl)c(O)cc2O)cc1
> 50 | 610 | 1600 | COc1ccc(-c2c(C(=O)NCc3ccc(Cl)cc3Cl)noc2-c2cc(Cl)c(O)cc2O)cc1
> 50 | 1050 | 215 | COc1ccc(-c2c(/C=C/C(=O)N3CCN(c4ccccn4)CC3)noc2-c2cc(Cl)c(O)cc2O)cc1
> 50 | 2950 | 1859 | O=C(/C=C/c1noc(-c2cc(Cl)c(O)cc2O)c1-c1ccc(O)cc1)N1CCN(c2cccc(C(F)(F)F)c2)CC1
< 50 | > 10000 | > 10000 | COc1ccc(-c2c(C(=O)N3CCC(Cc4ccccc4)CC3)noc2-c2cc(Cl)c(O)cc2O)cc1
> 50 | 210 | 25 | COc1ccc(-c2c(C(=O)NC3CCN(C(C)=O)CC3)noc2-c2cc(Cl)c(O)cc2O)cc1
> 50 | 845 | 596 | COc1ccc(-c2c(/C=C/C(=O)N3CCN(c4ccccc4OC)CC3)noc2-c2cc(Cl)c(O)cc2O)cc1
> 50 | 130 | 45 | COc1ccc(-c2c(C(=O)NC3CCN(S(C)(=O)=O)CC3)noc2-c2cc(Cl)c(O)cc2O)cc1
